# An excerpt weighted towards active compounds, which were near 2.6% of everything screened.
# PHOSPHO1 inh – inhibitors of human PHOSPHO1 phosphatase; Q8TCT1; recombinant PHOSPHO1, absorbance phosphatase assay; inhibition, % at 13.3 µM; hit rate 1.1% among 290,000; in the data active = inhibition above about 60%
# Target sequence (Q8TCT1 whole entry, looked up): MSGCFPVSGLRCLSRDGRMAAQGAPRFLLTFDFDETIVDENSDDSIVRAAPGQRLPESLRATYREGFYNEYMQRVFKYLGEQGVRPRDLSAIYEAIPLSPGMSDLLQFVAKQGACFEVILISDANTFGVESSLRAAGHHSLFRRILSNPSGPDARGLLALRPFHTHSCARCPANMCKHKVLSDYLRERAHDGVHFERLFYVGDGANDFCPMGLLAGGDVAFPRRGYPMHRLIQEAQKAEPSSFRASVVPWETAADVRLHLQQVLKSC
# ASAP1 GAP inh – inhibitors of human ASAP1 ArfGAP activity; inhibition, % at 16.5 µM; hit rate 0.19% among 360,000; AID 624377; ASAP1-stimulated ARF1 GTP hydrolysis, GDP FP detection; in the data active = inhibition above about 25%;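 note: 0% = vehicle with enzyme and substrate and 100% = no enzyme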
# Target sequence (Q9ULH1 325-724 limits assumed): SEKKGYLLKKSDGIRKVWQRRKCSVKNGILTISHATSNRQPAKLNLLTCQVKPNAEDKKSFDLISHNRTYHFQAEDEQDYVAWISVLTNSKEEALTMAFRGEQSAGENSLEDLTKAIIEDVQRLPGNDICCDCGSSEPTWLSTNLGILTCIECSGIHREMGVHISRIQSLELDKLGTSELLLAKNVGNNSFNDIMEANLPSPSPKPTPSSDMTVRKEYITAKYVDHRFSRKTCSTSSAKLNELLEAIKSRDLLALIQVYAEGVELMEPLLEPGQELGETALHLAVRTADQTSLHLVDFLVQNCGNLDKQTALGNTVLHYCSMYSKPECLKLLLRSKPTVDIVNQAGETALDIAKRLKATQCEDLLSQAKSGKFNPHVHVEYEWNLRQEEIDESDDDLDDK
# ARFGAP1 inhibitor – inhibitors of rat ARFGAP1; Arfgap1-stimulated ARF1 GTP hydrolysis, GDP FP detection; inhibition, % at 16.5 µM; AID 651572; hit rate 0.26% among 360,000;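 active = inhibition above a per-plate limit, mean inhibition of low control wells plus 3 SD, cut at about 25% in these data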;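 note: 0% = DMSO wells with enzyme and 100% = wells lacking Arfgap1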
#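 Material – truncated rat Arfgap1 GAP domain · Buffer or medium – HEPES-based buffer, pH 7.5 · Reagent – human ARF1(Δ1-17)-GTP substrate · Dosing – 16.5 µM single point, 1.26% DMSO · Schedule – GTP hydrolysis reaction 2 h at 25 °C · Technique – GDP detection by fluorescence polarization · Benchmarks – No-Arfgap1 wells (100%) versus DMSO full-reaction wells (0%) · Repeats – single replicate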
# Calb FLC – C. albicans growth modulation with fluconazole | AID 1979 | hit rate 0.57% among 300,000 | growth inhibition, % (test concentration not listed) | C. albicans CaCi-2 (fluconazole-resistant clinical isolate) + fluconazole, Alamar Blue growth, 48 h;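 active = growth inhibition above about 58% in most replicates, limit read from the data, passing the limit was not always enough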;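 note: all wells also contain fluconazole at 8 µg/ml as a sub-toxic cotreatment; 0% = median of DMSO wells and 100% = median of geldanamycin control wells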
# VIM-2 inh – inhibitors of Pseudomonas aeruginosa VIM-2 metallo-beta-lactamase; purified VIM-2, nitrocefin hydrolysis, epi-absorbance fluorescence; inhibition, % at 5.6 µM; hit rate 0.89% among 290,000;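 active = inhibition above the mean of all tested compounds plus 3 SD, cutoff set per screening run, cut at about 7.5% in these data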;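 note: red hydrolysis product quenches plate fluorescence so inhibitors raise well fluorescence; 0% = enzyme with DMSO and 100% = DMSO without enzyme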
# IMP-1 inh – inhibitors of Pseudomonas aeruginosa IMP-1 metallo-beta-lactamase. purified IMP-1, nitrocefin hydrolysis, epi-absorbance fluorescence. inhibition, % at 5.6 µM. hit rate 0.45% among 290,000. AID 1556;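 active = inhibition above the mean plus 3 SD of all compounds in the same screening run, cut at about 4.5% in these data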;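 note: 0% = IMP-1 with DMSO and 100% = DMSO wells lacking enzyme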
#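 System: Purified recombinant IMP-1 metallo-beta-lactamase enzyme | Measured by: Fluorescence quenching readout, ex 480/em 530 nm | Replication: Singlicate | Incubation: 15 min preincubation plus 25 min reaction at 25 °C | Evaluation: Percent inhibition from optical density relative to buffer-blank wells | Benchmarks: DMSO with and without IMP-1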
# An asterisk follows results filed as active; / = no result given.
SMILES,PHOSPHO1 inh,ASAP1 GAP inh,ARFGAP1 inhibitor,Calb FLC,VIM-2 inh,IMP-1 inh
CCOc1ccc(CNc2ccc(CNc3ncn[nH]3)cc2)cc1,-23,6,4,102*,-3,-3
Cc1ccc(C)c(S(=O)(=O)C(C#N)c2nc3ccccc3nc2N2CCOCC2)c1 (stereo unspecified),-23,0,-8,-34,-6,-1
COc1cc(OC)c(NC(=S)NCc2ccccc2)cc1Cl,-28,1,3,125*,-3,-2
C[C@@H]1ON(C)[C@H]2C[C@H]3c4cc(-c5cccc(Cl)c5)ccc4CCN3C[C@@H]12,/,11,10,/,/,/
O=C(C1=C(O)C(=O)N(CCCN2CCOCC2)C1c1ccccn1)c1cc2ccccc2o1 (stereo unspecified),79*,1,8,-2,-1,-1
CCOC(=O)C1(Cc2cccc(Cl)c2)CCCN(C(=O)c2ccco2)C1 (stereo unspecified),16,6,-5,5,-1,-2
CCCCNc1cccc2c1S(=O)(=O)N[C@H](CC(C)C)CO2,/,6,-7,/,/,/
COC(=O)c1cc2c(c3c4cc(C)ccc4n(S(=O)(=O)c4ccc(OC)cc4)c13)C(=O)N(C)C2,/,1,21,/,/,/
COCCN(C(=O)CSc1nnc(-c2cccc(C)c2)n1C)c1c(N)n(Cc2ccccc2)c(=O)[nH]c1=O,5,-2,2,113*,-3,-2
COc1ccc(OCCOC(=O)CNC(=O)c2ccc(F)cc2)cc1,/,-8,1,/,/,/
COCCN(C(=O)Cc1cccs1)C(C(=O)NC1CCCC1)c1cc(OC)c(OC)c(OC)c1 (stereo unspecified),62*,15,-16,-2,1,-4
CN(C)CCCNc1nc(-c2ccccc2)nc2ccccc12,24,-10,8,-2,3,-6
CCOc1cccc(C2C(C(=O)c3ccc(C)o3)=C(O)C(=O)N2c2nccs2)c1 (stereo unspecified),71*,10,5,-3,3,0
CCc1nc2ccc(C(=O)NCCNC(C)=O)cn2c1N(C)CCCc1ccccc1,/,-8,2,/,/,/
O=C(CSc1nn(-c2ccccc2)c(=S)s1)NC(=O)NCc1ccco1,78*,-1,5,-5,-6,-1
Cc1ccc(S(=O)(=O)C[C@@H]2OC[C@H](Cc3ccccc3)N2S(=O)(=O)c2ccc(C)cc2)cc1,/,0,-14,/,/,/
COc1ccc(OC)c(S(=O)(=O)NC(=O)C2(C)CCN2C(=O)Cc2ccccc2)c1 (stereo unspecified),/,-3,-6,/,/,/
COc1cccc(C(=O)N[C@@H](Cc2cccnc2)C(=O)N2CCC[C@H]2C(=O)NC2CCCC2)c1,/,1,-1,/,/,/
Oc1ccc(-c2n[nH]c(=S)n2Cc2ccco2)cc1,100*,-7,-2,-1,2,-4
Cc1ccc2nc(-c3ccc(F)cc3)c(Cc3ccsc3)n2c1,/,-2,-5,/,/,/
CN1OC[C@@H]2CN(C(=O)c3ccc(C#N)cc3)[C@H](c3cccc(Br)c3)C[C@@H]21,/,3,7,/,/,/
COCCCNC(=O)c1cc2c(=O)n(C)c3ccccc3c2n1C,-9,-16,-11,1,7.8*,-3
O=C(CC(c1ccccc1)c1ccco1)N1CCCCC1 (stereo unspecified),60*,/,/,-6,0,-2
O=C(N/C(=C\c1ccc(Cl)cc1)C(=O)N1CCOCC1)c1ccc([N+](=O)[O-])cc1,80*,-8,2,7,1,1
C(=Nc1cccc2c(N=Cc3ccco3)cccc12)c1ccco1,18,/,/,38,-1,16*
SMILES,PHOSPHO1 inh,ASAP1 GAP inh,ARFGAP1 inhibitor,Calb FLC,VIM-2 inh,IMP-1 inh
COc1ccc(/C=N/NC(=O)c2nn(C)cc2Br)cc1CSCc1ccco1,8,-7,-2,-22,2,18*
COc1ccc(-c2cc3c(=O)n(CC(=O)Nc4ccc(Cl)cc4)nc(C)n3n2)cc1,13,-6,8,16,-1,-3
COc1cc(/C=C2/C(=O)NN(c3ccccc3)C2=O)cc(Br)c1O,44,9,-4,-17,-7,-9
CCCCNC(=O)CSc1nnc(Cc2ccc(Cl)c(Cl)c2)c(=O)[nH]1,26,-11,-2,6,-4,-3
O=c1[nH]c(=S)[nH]nc1Cc1ccc(Cl)c(Cl)c1,-11,3,2,91*,-5,-5
COc1ccc(-c2nc3ccc(Cl)cn3c2Cc2cccc(F)c2)cc1OC,/,-7,-6,/,/,/
CCc1c(C)c2cc(Cl)c(O)c(CN(C)C)c2oc1=O,28,4,-5,41,-5,7.6*
O=C(O)c1cccc(N2C(=O)c3cccc4c(Cl)ccc(c34)C2=O)c1,27,-2,1,16,0,-3
CCCCc1ccc(NC(=O)CN2NS(=O)(=O)c3ccccc3C2=O)cc1,-6,8,17,16,0,5.5*
COCCN(CCOC)C(=O)[C@H](CCc1ccccc1)NC(=O)[C@H]1O[C@@H](n2cnc3c(N)ncnc32)[C@H](O)[C@@H]1O,/,8,3,/,/,/
c1coc(-c2nnc3sc(-c4cccs4)nn23)c1,-52,-1,1,/,7.9*,0
CC1(C)Cc2c(c(-c3ccco3)nc3sc4c(NCCN5CCOCC5)ncnc4c23)CO1,-8,8,-1,19,-3,1
COC(=O)c1ccccc1NC(=S)NC(=O)c1ccccc1,13,-6,-9,-4,-1,4.7*
CCOCCCNC(=O)c1ccc(N(C)S(=O)(=O)c2ccc(OC)cc2)cc1,18,-1,6,106*,1,0
Oc1ccc(Br)cc1-c1n[nH]c(=S)n1Cc1ccccc1,-29,2,-3,18,-3,-3
O=C(O)c1cccc(S(=O)(=O)NNc2ccccc2C(F)(F)F)c1,42,0,17,19,0,25*
O=C1/C(=C/c2ccc(F)cc2)SC(=S)N1Nc1ncc(C(F)(F)F)cc1Cl,86*,7,3,3,0,-4
S=C(Nc1ccc(Cl)cc1)c1nc2ccccc2[nH]1,-17,-4,-3,96*,-1,-2
O=C(COc1ccc(S(=O)(=O)N2CCOCC2)cc1)N1CCN(c2ccccc2)CC1,68*,2,14,0,-2,-1
COCCNC(=O)c1ccc(Cn2c(=S)[nH]c3cc4c(cc3c2=O)OCO4)cc1,98*,-2,7,10,-2,1
Cc1ccc2cc(C(c3nnnn3C(C)(C)C)N3CCCCCC3)c(=O)[nH]c2c1 (stereo unspecified),102*,/,/,3,-1,-2
COc1cccc(-c2nc(C(=O)NCCCN3CCOCC3)cc3c2[nH]c2ccccc23)c1,39,-6,8,15,8.2*,3
COC(=O)C1=C(C)N(Cc2ccccc2C(F)(F)F)C(=NCc2ccccc2)NC1c1ccc(F)cc1 (stereo unspecified),/,-3,-2,/,/,/
COCCCNC(=S)NNC(=O)c1csc(C)n1,17,2,7,-10,-2,8.7*
COC(=O)c1[nH]c2ccc(Cl)cc2c1NC(=O)CCN1CCN(C2CCCCC2)CC1,0,5,-2,-12,-2,8.0*
C[C@]12Cc3ccccc3C1CC1=N[C@@H](c3ccc(C(F)(F)F)cc3)O[C@@]13C[C@@H]2C(=O)N3C1CCN(Cc2ccccc2)CC1 (stereo partly specified),/,1,6,/,/,/
